Test results reported in ChEMBL document CHEMBL5625229 (Eur J Med Chem, 2023).

Legend:
[1] = biological target: ATP-dependent translocase ABCB1 (Homo sapiens, UniProt P08183); test: Inhibition of MDR1 (unknown origin) overexpressed in MDCK cells using Calcein-AM as substrate preincubated for 30 mins followed by substrate addition measured after 30 mins by fluorescence based assay; type: cell-based
[2] = biological target: Multidrug resistance-associated protein 1 (Homo sapiens, UniProt P33527); test: Inhibition of MRP1 (unknown origin) overexpressed in MDCK cells using Calcein-AM as substrate preincubated for 30 mins followed by substrate addition measured after 30 mins by fluorescence based assay; type: cell-based
In short: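 MDCK-MRP1 cells, 30 000/well, grown overnight, then treated with compound (final 0.01 nM–100 µM, lower for very potent ones) in medium for 30 min at 37 °C. Calcein-AM added at 2.5 µM final for 30 min, then three ice-cold PBS washes. Fluorescence read at 485/535 nm against untreated cells. EC50 from fluorescence increase versus log dose, mean ± SEM of three experiments in duplicate.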

[3] = biological target: T1, Broad substrate specificity ATP-binding cassette transporter ABCG2 (Homo sapiens, UniProt Q9UNQ0); test: Inhibition of BCRP (unknown origin) overexpressed in MDCK cells using Hoechst 33342 as substrate preincubated for 30 mins followed by substrate addition measured after 30 mins by fluorescence based assay; type: cell-based
T1 sequence (Q9UNQ0 whole entry): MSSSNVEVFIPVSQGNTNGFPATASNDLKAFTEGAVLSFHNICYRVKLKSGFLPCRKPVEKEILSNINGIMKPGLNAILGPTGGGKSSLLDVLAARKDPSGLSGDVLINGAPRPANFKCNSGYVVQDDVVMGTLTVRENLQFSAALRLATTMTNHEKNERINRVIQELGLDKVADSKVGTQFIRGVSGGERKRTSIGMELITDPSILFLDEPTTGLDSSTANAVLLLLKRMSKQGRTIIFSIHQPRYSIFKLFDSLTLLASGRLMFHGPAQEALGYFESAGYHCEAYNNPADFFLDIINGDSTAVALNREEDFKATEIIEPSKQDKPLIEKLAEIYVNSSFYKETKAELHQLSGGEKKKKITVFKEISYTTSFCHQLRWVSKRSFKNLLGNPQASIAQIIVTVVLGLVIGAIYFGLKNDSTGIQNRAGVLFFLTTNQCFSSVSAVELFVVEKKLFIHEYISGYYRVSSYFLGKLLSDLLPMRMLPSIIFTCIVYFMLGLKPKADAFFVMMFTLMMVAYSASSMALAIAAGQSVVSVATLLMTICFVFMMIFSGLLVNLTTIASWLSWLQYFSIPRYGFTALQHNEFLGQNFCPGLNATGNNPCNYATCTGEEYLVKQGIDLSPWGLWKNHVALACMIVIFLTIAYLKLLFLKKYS

[4] = Efflux ratio of apparent permeability across basal to apical membrane over apical to basal membrane in human Caco-2 cells at 100 uM incubated fro 120 mins by spectroscopy; type: ADME, cell-based
In short: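 Caco-2 grown 21 days on Transwell filters, with TEER checked daily (above 1000 Ω taken as optimal). Washed in HBSS and equilibrated 30 min at 37 °C, then compound at 100 µM added to the donor side (apical or basolateral), with fresh HBSS on the receiver side, for 120 min at 37 °C. Acceptor concentration by UV spectroscopy gives Papp (nm/s). Ratio = Papp BA/AB, three experiments in duplicate.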

HT-29 = test: Antiproliferative activity against human HT-29 cells at 1 to 10 uM incubated for 48 hrs relative to control; type: functional; conditions: dose 1-10 µM
In short: (§1)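 Compound alone (1 μM and 10 μM), 48 h, on HT29 or on HT29/DX (the latter kept in 100 nM doxorubicin to hold resistance). Cells seeded 10 000/well, compound added after 24 h. Viability by MTT (0.5 mg/mL, 3–4 h), formazan in DMSO/EtOH 1:1, absorbance 570/630 nm. Three independent experiments in duplicate.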

[5] = Antiproliferative activity against doxorubicin-resistant human HT-29 cells at 1 to 10 uM incubated for 48 hrs relative to control; type: functional, doxorubicin-resistant human HT-29 cell; conditions: dose 1-10 µM; in short: as §1
[6] = Potentiation of DOX-induced cytotoxicity against doxorubicin-resistant human HT-29 cells assessed as reduction in cell viability at 10 uM incubated for 48 hrs relative to control; type: functional, doxorubicin-resistant human HT-29 cell
In short: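 HT29/DX cells (10 000/well) were given compound at 1 or 10 µM together with 5 µM doxorubicin 24 h after seeding. After 48 h, viability by MTT (0.5 mg/mL, 3–4 h, 37 °C), read at 570/630 nm against untreated cells. Three independent experiments, technical duplicates; one-way ANOVA.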

Multidrug resistance-associated protein 1, sequence (P33527 whole entry): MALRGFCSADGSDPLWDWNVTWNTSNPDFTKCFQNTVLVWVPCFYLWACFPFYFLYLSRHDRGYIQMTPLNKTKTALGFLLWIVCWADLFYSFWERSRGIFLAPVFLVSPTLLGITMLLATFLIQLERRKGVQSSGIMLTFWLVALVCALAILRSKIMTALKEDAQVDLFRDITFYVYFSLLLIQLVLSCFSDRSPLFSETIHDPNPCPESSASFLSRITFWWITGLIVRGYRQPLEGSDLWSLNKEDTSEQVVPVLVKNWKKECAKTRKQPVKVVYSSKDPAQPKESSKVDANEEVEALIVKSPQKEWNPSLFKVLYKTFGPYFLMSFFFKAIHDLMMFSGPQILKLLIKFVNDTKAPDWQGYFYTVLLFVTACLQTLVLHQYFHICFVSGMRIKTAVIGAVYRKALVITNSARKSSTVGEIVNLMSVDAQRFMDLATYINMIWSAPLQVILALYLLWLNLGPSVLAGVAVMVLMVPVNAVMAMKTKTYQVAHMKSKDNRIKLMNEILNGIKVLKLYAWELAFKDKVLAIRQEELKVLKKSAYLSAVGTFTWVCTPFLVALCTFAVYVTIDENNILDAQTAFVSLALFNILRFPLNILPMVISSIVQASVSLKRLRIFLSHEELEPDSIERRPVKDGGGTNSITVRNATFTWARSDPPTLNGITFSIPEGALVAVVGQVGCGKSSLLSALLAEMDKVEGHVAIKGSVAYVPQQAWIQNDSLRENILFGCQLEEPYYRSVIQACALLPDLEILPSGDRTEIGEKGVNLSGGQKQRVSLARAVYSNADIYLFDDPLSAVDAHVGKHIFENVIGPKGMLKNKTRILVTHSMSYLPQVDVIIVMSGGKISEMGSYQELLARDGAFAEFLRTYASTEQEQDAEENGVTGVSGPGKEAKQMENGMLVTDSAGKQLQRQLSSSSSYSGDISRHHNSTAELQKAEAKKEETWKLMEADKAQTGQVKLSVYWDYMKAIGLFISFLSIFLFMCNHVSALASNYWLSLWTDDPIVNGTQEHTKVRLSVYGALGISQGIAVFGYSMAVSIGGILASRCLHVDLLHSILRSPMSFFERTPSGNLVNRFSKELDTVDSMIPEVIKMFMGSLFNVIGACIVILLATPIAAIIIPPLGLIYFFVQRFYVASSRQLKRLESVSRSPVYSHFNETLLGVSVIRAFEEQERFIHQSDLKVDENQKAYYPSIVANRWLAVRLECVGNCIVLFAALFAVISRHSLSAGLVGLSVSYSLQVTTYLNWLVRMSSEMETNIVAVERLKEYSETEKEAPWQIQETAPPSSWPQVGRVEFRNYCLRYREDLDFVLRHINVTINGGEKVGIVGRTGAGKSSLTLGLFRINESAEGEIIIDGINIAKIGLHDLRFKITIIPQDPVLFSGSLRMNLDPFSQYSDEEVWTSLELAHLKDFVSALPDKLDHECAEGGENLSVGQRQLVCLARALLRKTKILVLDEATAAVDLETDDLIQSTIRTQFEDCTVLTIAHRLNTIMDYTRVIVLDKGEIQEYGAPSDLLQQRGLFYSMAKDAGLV
ATP-dependent translocase ABCB1, sequence (P08183 whole entry): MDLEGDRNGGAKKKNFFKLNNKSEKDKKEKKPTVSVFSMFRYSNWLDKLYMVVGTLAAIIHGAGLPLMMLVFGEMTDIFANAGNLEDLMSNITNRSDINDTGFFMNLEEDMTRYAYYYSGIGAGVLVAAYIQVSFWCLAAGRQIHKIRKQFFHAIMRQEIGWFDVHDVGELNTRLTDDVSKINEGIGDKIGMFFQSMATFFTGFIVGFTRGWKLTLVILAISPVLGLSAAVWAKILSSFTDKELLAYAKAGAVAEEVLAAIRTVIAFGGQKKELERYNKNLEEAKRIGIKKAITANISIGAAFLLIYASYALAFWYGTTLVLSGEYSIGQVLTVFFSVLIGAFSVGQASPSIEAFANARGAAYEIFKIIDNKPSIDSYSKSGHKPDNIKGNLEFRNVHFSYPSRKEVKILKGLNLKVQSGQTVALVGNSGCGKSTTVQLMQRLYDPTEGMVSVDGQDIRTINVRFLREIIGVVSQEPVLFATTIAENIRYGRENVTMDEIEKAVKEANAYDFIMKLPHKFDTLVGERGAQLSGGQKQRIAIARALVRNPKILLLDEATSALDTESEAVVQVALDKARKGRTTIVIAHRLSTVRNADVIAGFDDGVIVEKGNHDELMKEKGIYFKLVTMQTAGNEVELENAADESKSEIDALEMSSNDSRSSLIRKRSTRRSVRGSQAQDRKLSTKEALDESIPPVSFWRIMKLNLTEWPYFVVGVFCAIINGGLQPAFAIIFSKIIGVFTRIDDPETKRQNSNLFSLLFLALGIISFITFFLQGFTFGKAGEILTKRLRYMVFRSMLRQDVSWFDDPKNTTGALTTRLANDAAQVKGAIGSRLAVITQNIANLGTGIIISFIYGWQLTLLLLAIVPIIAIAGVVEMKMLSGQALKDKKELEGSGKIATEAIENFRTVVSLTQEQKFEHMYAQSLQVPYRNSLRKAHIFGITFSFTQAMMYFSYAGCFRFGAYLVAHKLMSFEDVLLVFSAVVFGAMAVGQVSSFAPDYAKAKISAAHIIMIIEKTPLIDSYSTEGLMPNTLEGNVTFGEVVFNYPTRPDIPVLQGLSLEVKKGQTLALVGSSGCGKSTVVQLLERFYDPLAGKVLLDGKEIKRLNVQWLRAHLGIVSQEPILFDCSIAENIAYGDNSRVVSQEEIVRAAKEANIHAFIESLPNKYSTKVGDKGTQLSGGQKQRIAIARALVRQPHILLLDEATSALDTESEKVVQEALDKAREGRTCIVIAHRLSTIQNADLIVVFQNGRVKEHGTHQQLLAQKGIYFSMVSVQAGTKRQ

COc1cc2c(cc1OC)CN(CCc1ccc(-c3nnc(-c4c(OC)c(OC)cc5ccccc45)o3)cc1)CC2
EC50 [1]: 0.046 µM | EC50 [2]: > 100 µM | EC50 [3]: > 100 µM | efflux ratio at 2 h, 100 µM [4]: 9.7 | Activity (HT-29): ~10% | Activity [5]: ~10%

COc1cc2c(cc1OC)CN(CCc1ccc(-n3nnc(-c4ccc(OC)c(OC)c4OC)n3)cc1)CC2
EC50 [1]: 0.55 µM | EC50 [2]: > 100 µM

COc1cc2c(cc1OC)CN(CCc1ccc(-n3nnc(-c4cc(OC)c(OC)c(OC)c4)n3)cc1)CC2
EC50 [1]: 0.26 µM | EC50 [2]: > 100 µM

COc1cc2c(cc1OC)CN(CCc1ccc(-n3nnc(-c4c(OC)ccc5ccccc45)n3)cc1)CC2
EC50 [1]: 0.09 µM | EC50 [2]: > 100 µM | EC50 [3]: > 100 µM | efflux ratio at 2 h, 100 µM [4]: 4.5 | Activity (HT-29): ~10% | Activity [5]: ~10%

COc1cc2c(cc1OC)CN(CCc1ccc(-n3nnc(-c4ccccc4OC)n3)cc1)CC2
EC50 [1]: 0.082 µM | EC50 [2]: > 100 µM

COc1cc2c(cc1OC)CN(CCc1ccc(-n3nnc(/C=C/c4cc(OC)c(OC)c(OC)c4)n3)cc1)CC2
EC50 [1]: 0.012 µM | EC50 [2]: > 100 µM | EC50 [3]: 53.6 µM | efflux ratio at 2 h, 100 µM [4]: 5.4 | Activity (HT-29): ~10% | Activity [5]: ~10%

COc1cc2c(cc1OC)CN(CCc1ccc(-c3nnc(-c4ccc(OC)c(OC)c4OC)o3)cc1)CC2
EC50 [1]: 0.44 µM | EC50 [2]: > 100 µM | EC50 [3]: > 100 µM | efflux ratio at 2 h, 100 µM [4]: 6.5 | Activity (HT-29): ~10% | Activity [5]: ~10%

COc1cc2c(cc1OC)CN(CCc1ccc(-n3nnc(-c4cccc(OC)c4OC)n3)cc1)CC2
EC50 [1]: 0.14 µM | EC50 [2]: > 100 µM

COc1cc2c(cc1OC)CN(CCc1ccc(-c3nnc(-c4c(OC)ccc5ccccc45)o3)cc1)CC2
EC50 [2]: > 100 µM | EC50 [3]: > 100 µM

COc1cc2c(cc1OC)CN(CCc1ccc(NC(=O)c3cccc4c(=O)c5cccc(OC)c5[nH]c34)cc1)CC2
EC50 [2]: > 100 µM

COc1cc2c(cc1OC)CN(CCc1ccc(-n3nnnc3-c3c(OC)c(OC)cc4ccccc34)cc1)CC2
EC50 [1]: 1.06 µM | EC50 [2]: > 100 µM | EC50 [3]: > 100 µM | efflux ratio at 2 h, 100 µM [4]: 3.3

COc1cc2c(cc1OC)CN(CCc1ccc(-n3nnc(-c4c(OC)c(OC)cc5ccccc45)n3)cc1)CC2
EC50 [1]: 0.26 µM | EC50 [2]: > 100 µM

COc1cc2c(cc1OC)CN(CCc1ccc(-n3nnnc3-c3c(OC)ccc4ccccc34)cc1)CC2
EC50 [1]: 0.75 µM | EC50 [2]: > 100 µM

COc1cc2c(cc1OC)CN(CCc1ccc(-n3nnnc3-c3cc(OC)c(OC)c(OC)c3)cc1)CC2
EC50 [1]: 0.63 µM | EC50 [2]: 4.33 µM

COc1cc2c(cc1OC)CN(CCc1ccc(-c3nnc(-c4cccc(OC)c4OC)o3)cc1)CC2
EC50 [1]: 0.4 µM | EC50 [2]: > 100 µM | EC50 [3]: > 100 µM | efflux ratio at 2 h, 100 µM [4]: 6.8 | Activity (HT-29): ~10% | Activity [5]: ~10%

COc1cc2c(cc1OC)CN(CCc1ccc(-n3nnnc3/C=C/c3cc(OC)c(OC)c(OC)c3)cc1)CC2
EC50 [1]: 5.27 µM | EC50 [2]: > 100 µM

COc1cc2c(cc1OC)CN(CCc1ccc(-c3nnc(/C=C/c4cc(OC)c(OC)c(OC)c4)o3)cc1)CC2
EC50 [2]: > 100 µM

COc1cc2c(cc1OC)CN(CCc1ccc(NC(=O)c3cc(OC)c(OC)cc3NC(=O)c3cnc4ccccc4c3)cc1)CC2
efflux ratio at 2 h, 100 µM [4]: 22

COc1cc2c(cc1OC)CN(CCc1ccc(-c3nnc(-c4cc(OC)c(OC)c(OC)c4)o3)cc1)CC2
EC50 [1]: 0.071 µM | EC50 [2]: > 100 µM

COc1cc2c(cc1OC)CN(CCc1ccc(-c3nnc(-c4c(OC)cccc4OC)o3)cc1)CC2
EC50 [2]: > 100 µM | EC50 [3]: > 100 µM

COc1cc2c(cc1OC)CN(CCc1ccc(-n3nnnc3-c3ccccc3OC)cc1)CC2
EC50 [1]: 0.95 µM | EC50 [2]: > 100 µM

COc1cc2c(cc1OC)CN(CCc1ccc(-c3nnc(-c4ccccc4OC)o3)cc1)CC2
EC50 [1]: 0.019 µM | EC50 [2]: > 100 µM | EC50 [3]: > 100 µM | efflux ratio at 2 h, 100 µM [4]: 6.3 | Activity (HT-29): ~10% | Activity [5]: ~10% | Activity [6]: 64.3%

COc1cc2c(cc1OC)CN(CCc1ccc(-n3nnnc3-c3ccc(OC)c(OC)c3OC)cc1)CC2
EC50 [1]: 0.75 µM | EC50 [2]: 7.49 µM

COc1cc2c(cc1OC)CN(CCc1ccc(-n3nnc(-c4c(OC)cccc4OC)n3)cc1)CC2
EC50 [2]: > 100 µM
